Assay results: ChEMBL document CHEMBL3232838, “Synthesis, crystal structure and biological evaluation of some novel 1,2,4-triazolo[3,4-b]-1,3,4-thiadiazoles and 1,2,4-triazolo[3,4-b]-1,3,4-thiadiazines” (Eur J Med Chem, 2014)

Tests used:
NCI-H157 [1] = experiment: Anticancer activity against human NCI-H157 cells at 100 uM after 48 hrs by SRB assay; format: functional; conditions: NCI-H157, 48 h, read-out: GI
Summary of the method: (§1)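 RPMI-1640 culture with 10% heat-inactivated FBS, 2 mM glutamine, 1 mM pyruvate and penicillin/streptomycin at 37 °C, 5% CO2. Cells per 96-well well: H157 10⁴, BHK-21 5×10⁴. After 24 h, monolayers were exposed to 100, 10, 1 or 0.1 µM compound for 48 h, with vincristine as standard. Cells were fixed in cold 50% TCA (4 °C, 1 h) and stained with 0.4% SRB in 1% acetic acid (30 min). Dye was dissolved in 10 mM Tris and read at A490 minus A630. Read-out was percent inhibition.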

NCI-H157 [2] = experiment: Anticancer activity against human NCI-H157 cells at 10 uM after 48 hrs by SRB assay; format: functional; conditions: NCI-H157, 48 h, read-out: GI; summary of the method: as §1
[3] = Anticancer activity against Syrian golden hamster BHK21 cells at 10 uM after 48 hrs by SRB assay; format: functional; conditions: Mesocricetus auratus, BHK-21, 48 h; read-out: GI; summary of the method: as §1
Leishmania major [4] = experiment: Antileishmanial activity against promastigote form of Leishmania major at 100 uM after 72 hrs by MTT assay; format: functional
Summary of the method: (§2)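 Log-phase promastigotes grown at 25 °C in phenol-red-free D-MEM/F-12 with 10% heat-inactivated FBS, washed in PBS, seeded at 2.5×10⁶/mL (100 µL/well). Compounds in triplicate wells, 72 h at 25 °C; amphotericin B standard. MTT (5 mg/mL stock) 3 h, stopped with 50% isopropanol/10% SDS, OD570 minus 690. Percent inhibition vs control; mean ± SEM of three independent experiments.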

Leishmania major [5] = experiment: Antileishmanial activity against promastigote form of Leishmania major at 10 uM after 72 hrs by MTT assay; format: functional; summary of the method: as §2
[6] = Anticancer activity against Syrian golden hamster BHK21 cells at 1 uM after 48 hrs by SRB assay; format: functional; conditions: Mesocricetus auratus, BHK-21, 48 h; read-out: GI; summary of the method: as §1
[7] = Anticancer activity against Syrian golden hamster BHK21 cells at 0.1 uM after 48 hrs by SRB assay; format: functional; conditions: Mesocricetus auratus, BHK-21, 48 h; read-out: GI; summary of the method: as §1
Leishmania major [8] = experiment: Antileishmanial activity against promastigote form of Leishmania major at 1 uM after 72 hrs by MTT assay; format: functional; summary of the method: as §2
Acetylcholinesterase = Acetylcholinesterase (Electrophorus electricus, UniProt O42275); experiment: (§3) Inhibition of electric eel acetylcholinesterase using acetylthiocholine iodide as substrate preincubated for 10 mins before substrate addition after 15 mins by Ellman's method
[9] = Anticancer activity against Syrian golden hamster BHK21 cells at 100 uM after 48 hrs by SRB assay; format: functional; conditions: Mesocricetus auratus, BHK-21, 48 h; read-out: GI; summary of the method: as §1
NCI-H157 [10] = experiment: Anticancer activity against human NCI-H157 cells at 0.1 uM after 48 hrs by SRB assay; format: functional; conditions: NCI-H157, 48 h, read-out: GI; summary of the method: as §1
[11] = molecular target: Intestinal-type alkaline phosphatase (Bos taurus) (UniProt P19111); experiment: (§4) Inhibition of calf intestinal alkaline phosphatase using p-nitrophenyl phosphate as substrate preincubated for 10 mins before substrate addition after 30 mins; parameters: concentration or dose not given beside the values
Cholinesterase = Cholinesterase (Homo sapiens, UniProt P06276); experiment: Inhibition of human BChE using butyrylthiocholine iodide as substrate preincubated for 10 mins before substrate addition after 15 mins by Ellman's method
Summary of the method: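 Ellman assay in 50 mM Tris-HCl, 0.1 M NaCl, 0.02 M MgCl2, pH 8.0, with DMSO at 1% final. hBChE (3.4 U/mg) is preincubated with compound for 10 min at 25 °C. Blanks lack enzyme or substrate. IC50 from linear regression.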

Leishmania major [12] = experiment: Antileishmanial activity against promastigote form of Leishmania major at 0.1 uM after 72 hrs by MTT assay; format: functional; summary of the method: as §2
NCI-H157 [13] = experiment: Anticancer activity against human NCI-H157 cells at 1 uM after 48 hrs by SRB assay; format: functional; conditions: NCI-H157, 48 h, read-out: GI; summary of the method: as §1
[14] = molecular target: Acetylcholinesterase (Electrophorus electricus) (UniProt O42275); experiment: as §3
[15] = molecular target: Intestinal-type alkaline phosphatase (Bos taurus, UniProt P19111); experiment: as §4
Sequence of Intestinal-type alkaline phosphatase (P19111 whole entry): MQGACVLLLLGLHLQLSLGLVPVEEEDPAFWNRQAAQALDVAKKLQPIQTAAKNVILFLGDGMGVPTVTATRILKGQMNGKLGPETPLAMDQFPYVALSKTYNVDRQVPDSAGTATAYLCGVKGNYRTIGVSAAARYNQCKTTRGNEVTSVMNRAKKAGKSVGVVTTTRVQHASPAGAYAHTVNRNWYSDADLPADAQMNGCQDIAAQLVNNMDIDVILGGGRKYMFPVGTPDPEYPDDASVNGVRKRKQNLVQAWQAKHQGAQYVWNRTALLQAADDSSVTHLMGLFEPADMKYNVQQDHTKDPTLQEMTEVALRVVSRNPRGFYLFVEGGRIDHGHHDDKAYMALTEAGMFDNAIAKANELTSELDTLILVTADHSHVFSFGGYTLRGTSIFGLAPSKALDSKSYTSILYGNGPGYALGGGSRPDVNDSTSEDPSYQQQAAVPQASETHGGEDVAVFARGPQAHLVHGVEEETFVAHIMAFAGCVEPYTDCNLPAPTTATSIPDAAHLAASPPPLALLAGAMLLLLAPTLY

Sequence of Cholinesterase (P06276 whole entry): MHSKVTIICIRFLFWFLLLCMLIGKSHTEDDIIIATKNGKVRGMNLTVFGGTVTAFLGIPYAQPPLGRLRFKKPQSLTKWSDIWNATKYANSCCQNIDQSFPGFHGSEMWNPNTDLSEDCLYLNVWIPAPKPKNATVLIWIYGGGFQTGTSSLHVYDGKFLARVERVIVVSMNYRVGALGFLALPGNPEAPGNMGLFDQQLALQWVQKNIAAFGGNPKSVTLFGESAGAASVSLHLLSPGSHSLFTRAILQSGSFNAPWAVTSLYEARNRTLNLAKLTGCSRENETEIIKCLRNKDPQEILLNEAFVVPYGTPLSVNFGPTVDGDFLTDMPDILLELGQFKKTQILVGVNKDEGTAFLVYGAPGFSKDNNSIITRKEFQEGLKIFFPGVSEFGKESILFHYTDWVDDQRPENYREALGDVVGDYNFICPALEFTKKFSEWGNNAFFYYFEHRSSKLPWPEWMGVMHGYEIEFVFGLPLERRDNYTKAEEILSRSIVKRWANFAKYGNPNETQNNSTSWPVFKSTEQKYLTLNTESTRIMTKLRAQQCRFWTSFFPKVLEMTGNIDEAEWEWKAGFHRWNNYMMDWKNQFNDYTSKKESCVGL
Sequence of Intestinal-type alkaline phosphatase (Bos taurus) (P19111 20-506 limits assumed): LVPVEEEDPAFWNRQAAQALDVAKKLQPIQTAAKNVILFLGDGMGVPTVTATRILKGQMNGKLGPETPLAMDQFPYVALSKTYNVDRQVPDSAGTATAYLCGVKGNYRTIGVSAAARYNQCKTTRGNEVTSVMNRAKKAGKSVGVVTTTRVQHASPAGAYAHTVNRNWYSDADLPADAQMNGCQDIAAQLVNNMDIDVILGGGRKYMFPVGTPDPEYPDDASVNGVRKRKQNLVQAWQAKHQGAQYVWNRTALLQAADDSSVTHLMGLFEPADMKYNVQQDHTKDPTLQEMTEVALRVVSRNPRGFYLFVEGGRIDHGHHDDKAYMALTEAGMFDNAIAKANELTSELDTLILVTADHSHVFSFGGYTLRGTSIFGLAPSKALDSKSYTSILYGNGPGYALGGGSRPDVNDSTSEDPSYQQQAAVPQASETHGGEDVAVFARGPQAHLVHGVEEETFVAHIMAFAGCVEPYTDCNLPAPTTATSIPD
Sequence of Acetylcholinesterase (O42275 whole entry): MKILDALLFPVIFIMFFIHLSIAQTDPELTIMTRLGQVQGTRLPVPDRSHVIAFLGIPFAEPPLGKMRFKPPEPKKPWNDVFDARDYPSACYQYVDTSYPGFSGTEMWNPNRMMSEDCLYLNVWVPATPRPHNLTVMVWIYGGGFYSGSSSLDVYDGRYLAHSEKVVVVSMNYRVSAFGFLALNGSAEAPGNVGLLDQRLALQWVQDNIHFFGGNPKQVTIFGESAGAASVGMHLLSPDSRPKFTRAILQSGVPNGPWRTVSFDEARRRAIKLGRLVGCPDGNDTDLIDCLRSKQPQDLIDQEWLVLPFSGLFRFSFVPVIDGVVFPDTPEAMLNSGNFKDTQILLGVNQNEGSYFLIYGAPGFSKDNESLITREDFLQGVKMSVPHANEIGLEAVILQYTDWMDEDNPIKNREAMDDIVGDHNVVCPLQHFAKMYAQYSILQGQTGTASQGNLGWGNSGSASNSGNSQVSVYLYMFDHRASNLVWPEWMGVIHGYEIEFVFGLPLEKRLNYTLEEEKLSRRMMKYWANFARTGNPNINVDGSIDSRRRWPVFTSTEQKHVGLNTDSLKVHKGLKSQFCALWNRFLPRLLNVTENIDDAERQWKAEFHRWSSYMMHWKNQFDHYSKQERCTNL
Sequence of Acetylcholinesterase (Electrophorus electricus) (O42275 24-633 limits assumed): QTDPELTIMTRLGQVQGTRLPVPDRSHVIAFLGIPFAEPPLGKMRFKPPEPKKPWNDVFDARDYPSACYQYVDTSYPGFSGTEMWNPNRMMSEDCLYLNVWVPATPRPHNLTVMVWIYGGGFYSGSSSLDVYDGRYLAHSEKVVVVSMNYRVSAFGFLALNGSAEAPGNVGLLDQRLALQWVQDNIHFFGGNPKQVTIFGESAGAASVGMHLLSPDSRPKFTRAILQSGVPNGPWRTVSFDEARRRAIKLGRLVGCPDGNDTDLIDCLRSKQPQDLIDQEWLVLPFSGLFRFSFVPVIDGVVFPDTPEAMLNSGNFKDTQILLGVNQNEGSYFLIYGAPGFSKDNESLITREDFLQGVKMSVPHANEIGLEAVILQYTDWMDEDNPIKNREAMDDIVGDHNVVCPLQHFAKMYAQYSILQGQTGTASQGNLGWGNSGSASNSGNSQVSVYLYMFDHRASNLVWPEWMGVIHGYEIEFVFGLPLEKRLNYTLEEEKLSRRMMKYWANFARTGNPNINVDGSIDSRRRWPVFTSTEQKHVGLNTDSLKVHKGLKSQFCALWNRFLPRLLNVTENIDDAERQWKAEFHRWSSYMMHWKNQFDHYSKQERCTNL

| Structure (SMILES) | inhibition of growth at 100 µM (NCI-H157 [1]) [%] | inhibition of growth at 10 µM (NCI-H157 [2]) [%] | inhibition of growth at 10 µM [3] [%] | inhibition at 100 µM (Leishmania major [4]) [%] | inhibition at 10 µM (Leishmania major [5]) [%] | inhibition of growth at 1 µM [6] [%] | inhibition of growth at 0.1 µM [7] [%] | inhibition at 1 µM (Leishmania major [8]) [%] | IC50 (Acetylcholinesterase) [µM] | inhibition of growth at 100 µM [9] [%] | inhibition of growth at 0.1 µM (NCI-H157 [10]) [%] | inhibition [11] [%] | IC50 (Cholinesterase) [µM] | inhibition at 0.1 µM (Leishmania major [12]) [%] | inhibition of growth at 1 µM (NCI-H157 [13]) [%] | inhibition [14] [%] | inhibition (Cholinesterase) [%] | IC50 [15] [µM] |
| --- | --- | --- | --- | --- | --- | --- | --- | --- | --- | --- | --- | --- | --- | --- | --- | --- | --- | --- |
| Oc1ccccc1OCc1nn2c(-c3ccncc3)nnc2s1 | 41.8 | 37.3 | 49.9 | 37.2 | 34.6 | 46.3 | 43.8 | 31.2 | 54 | 53.8 | 31.8 | 46 | 18 | 27.8 | 35.9 |  |  |  |
| Cc1ccc(C2=Nn3c(nnc3-c3ccncc3)SC2)cc1 | 63.8 | 57.3 | 68.7 | 43.9 | 39.8 | 62 | 53.1 | 37.7 |  | 72.6 | 50.3 | 35.7 | 26.1 | 34.5 | 53.2 | 46.1 |  |  |
| COc1cccc(C2=Nn3c(nnc3-c3ccncc3)SC2)c1 | 54.4 | 51.1 | 69.9 | 38.6 | 35.2 | 66.7 | 52.4 | 32.3 | 23.8 | 73.3 | 43.1 | 38.5 |  | 29.3 | 47.5 |  | 28.9 |  |
| Clc1cccc(C2=Nn3c(nnc3-c3ccncc3)SC2)c1 | 67.4 | 63.8 | 53.3 | 41.8 | 38.3 | 50.3 | 46.2 | 34.6 | 22.7 | 56.4 | 57.4 | 48 | 39.4 | 31.7 | 60.8 |  |  |  |
| Clc1ccc(C2=Nn3c(nnc3-c3ccncc3)SC2)cc1Cl | 72.1 | 67.4 | 59.4 | 59.8 | 56.4 | 56.5 | 52.8 | 52.3 |  | 63.5 | 59.4 |  | 12.2 | 49.3 | 63.5 | 46 |  | 1.32 |
| Cc1occc1-c1nn2c(-c3ccncc3)nnc2s1 | 58.4 | 55.1 | 61.6 | 34.9 | 30.8 | 57 | 54.6 | 27.3 | 51.2 | 64.7 | 47.1 | 29.9 |  | 25.1 | 51.9 |  | 41.2 |  |
| c1ccc(-c2ccc(C3=Nn4c(nnc4-c4ccncc4)SC3)cc2)cc1 | 56.9 | 62.3 | 41.8 | 61.2 | 58.9 | 37.5 | 32.7 | 55.9 | 16.1 | 45.8 | 44.5 |  | 42.6 | 52.3 | 47.8 |  |  | 3.84 |
| c1cc(-c2nnc3sc(-c4ccoc4)nn23)ccn1 | 64.3 | 61.6 | 28.7 | 54.6 | 51.5 | 23.3 | 20.3 | 48.5 |  | 31.2 | 54.8 |  | 36.2 | 45.2 | 57.7 | 34.6 |  | 7.71 |
| COc1ccc(OCc2nn3c(-c4ccncc4)nnc3s2)cc1 | 68.9 | 65.6 | 71.9 | 60.5 | 57.2 | 68.8 | 63.3 | 52.2 | 0.77 | 74 | 57.2 |  | 37.9 | 49.6 | 61.7 |  |  | 3.72 |
| CCOc1ccc(Cc2nn3c(-c4ccncc4)nnc3s2)cc1 | 70.5 | 67.4 | 45.4 | 66.8 | 63 | 40.9 | 38.2 | 60.8 | 3.48 | 48.6 | 60.2 |  | 32.1 | 56.4 | 63.8 |  |  | 6.17 |
| Fc1ccc(OCc2nn3c(-c4ccncc4)nnc3s2)cc1 | 32 | 28.5 | 48.3 | 53.8 | 51.4 | 45.4 | 43.8 | 49.1 | 36.8 | 52.7 | 21.3 |  | 54.1 | 46.7 | 25.6 |  |  | 2.59 |
